Experimental data published in publication PMC4277818 (Molecular imaging and biology : MIB : the official …, 2012).

System: TRAP5b
Assay: Serum TRAP5b solid-phase immunoassay
Assay type: in vivo, C57BL/6 mice
Conditions: 0.3 mg/kg RANKL twice a day for 10 days; PET/CT imaging study, n=4
In short: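 Male C57BL/6 mice (~23 g) got RANKL s.c. in the nape in 50 μL saline, twice a day for 10 days, under brief isoflurane; controls got vehicle. Blood was taken by submandibular venous puncture before biodistribution or at sacrifice. Serum was spun at 10,000 rpm for 5 min at 4°C and stored at −20°C. Osteoclastic TRAP5b was measured by solid-phase immunoassay. P<0.05 was significant.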

B1: RANKL: receptor activator of nuclear factor κB ligand, cytokine stimulating osteoclastogenesis; provided by Amgen (protein, UniProt O14788 140-317, looked up)
Tumor necrosis factor ligand …: IRAEKAMVDGSWLDLAKRSKLEAQPFAHLTINATDIPSGSHKVSLSSWYHDRGWAKISNMTFSNGKLIVNQDGFYYLYANICFRHHETSGDLATEYLQLMVYVTKTSIKIPSSHTLMKGGSTKYWSGNSEFHFYSINVGGFFKLRSGEEISIEVSNPSLLDPDQDATYFGAFKVRDID
For B1, the “increase of serum TRAP5b, RANKL-treated vs control cohort” value was 1.6 fold.
